Reference: ChEMBL document CHEMBL1157219, “Chalcones and other compounds from the exudates of Angelica keiskei and their cancer chemopreventive effects” (J Nat Prod, 2006)

Experiments:
[1] = Scavenging activity against (+/-)-(E)-methyl-2-[(E)-hydroxyimino]-5-nitro-6-methoxy-3-hexemide-induced NO generation in human Chang liver cells; format: functional
Outline: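 Human Chang liver cells (5 × 10^5/mL) were cultured in MEM Eagle medium for 3 days. Samples (350 nmol) were added 1 min before NOR 1 (350 nmol), then incubated 1 h in a CO2 incubator. Transformed cells were counted under light microscopy (×100, >250 cells). The inhibitory ratio is transformed % with NOR 1 alone divided by transformed % with NOR 1 plus sample, with NOR 1 taken as 1.0.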

[2] = tested on: Raji; test: Inhibition of TPA-induced EBV-early antigen activation in human Raji cells at 1000 molar ratio relative to TPA; format: cell-based; set-up: scale not given: the % may be the effect or the level left; conditions: human gammaherpesvirus 4
Outline: (§1)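 Raji cells incubated 48 h at 37 °C in medium with n-butyric acid (4 mM), TPA (32 pmol) and test compound at molar ratios to TPA (1000, 500, 100). Smears were stained for EBV-EA by indirect immunofluorescence. Induction is given as % of TPA-alone control (100%).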

[3] = tested on: Raji; test: Inhibition of TPA-induced EBV-early antigen activation in human Raji cells at 500 molar ratio relative to TPA; format: cell-based; set-up: scale not given: the % may be the effect or the level left; conditions: human gammaherpesvirus 4; outline: as §1
[4] = tested on: Raji; test: Inhibition of TPA-induced EBV-early antigen activation in human Raji cells at 100 molar ratio relative to TPA; format: cell-based; set-up: scale not given: the % may be the effect or the level left; conditions: human gammaherpesvirus 4; outline: as §1
[5] = tested on: Raji; test: Inhibition of TPA-induced EBV-early antigen activation in human Raji cells at 10 molar ratio relative to TPA; format: cell-based; set-up: scale not given: the % may be the effect or the level left; conditions: human gammaherpesvirus 4
[6] = Cytotoxicity against human Raji cells assessed as cell viability at 1000 molar ratio; format: cell-based; conditions: read-out: Activity
Outline: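 Raji cell viability was recorded as a percentage in the EBV-EA setup: 48 h at 37 °C with n-butyric acid (4 mM), TPA (32 pmol) and compound at 32 nmol (1000:1 molar ratio to TPA).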

[7] = Inhibition of TPA-induced EBV-early antigen activation in human Raji cells; format: cell-based, human gammaherpesvirus 4; outline: as §1
[8] = species: Mus musculus; test: Inhibition of tumor promotion in mouse assessed as papilloma bearing mouse after 20 weeks; format: functional
Outline: (§2)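 Two-stage mouse skin carcinogenesis using DMBA and TPA as promoter. Groups were 15 mice housed five per cage with water ad libitum. The percentage of papilloma-bearing mice was scored at 10 and 20 weeks of promotion in treated versus untreated groups.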

[9] = species: Mus musculus; test: Inhibition of tumor promotion in mouse assessed as papilloma bearing mouse after 10 weeks; format: functional; outline: as §2

| Compound | IC50 [7] [molar ratio] | Ratio [1] | Activity [2] [%] | Activity [3] [%] | Activity [4] [%] | Activity [5] [%] | viability at 1000 molar ratio [6] [%] | inhibition (INH) [8] [%] | inhibition (INH) [9] [%] |
| --- | --- | --- | --- | --- | --- | --- | --- | --- | --- |
| CC1(C)N([O])C(c2ccc(C(=O)O)cc2)=[N+]([O-])C1(C)C | – | 8 | – | – | – | – | – | – | – |
| C=C[C@@H](O)C#CC#C[C@@H](O)/C=C\CCCCCCCCOC(C)=O | 511 | 1.2 | 18.7 | 53.1 | 81.4 | 100 | 60 | – | – |
| CC(C)=CCCC1(C)CCc2c(O)ccc(C(=O)/C=C/c3ccc(O)cc3)c2O1 (stereo not given) | 273 | 2.4 | 0 | 20.3 | 64.7 | 87.3 | 70 | – | – |
| COc1ccc(C(=O)CCc2ccc(O)cc2)c2c1CCC(C)(C)O2 [DEOXYDIHYDROXANTHOANGELOL H] | 563 | 1.6 | 27.4 | 56.7 | 81.6 | 100 | 60 | – | – |
| COc1ccc(C(=O)/C=C/c2ccc(O)cc2)c2c1CCC(C)(C)O2 [DEOXYXANTHOANGELOL H] | 578 | 1.5 | 32.1 | 60.5 | 85.2 | 100 | 60 | – | – |
| CC1(C)CCc2c(ccc(C(=O)/C=C/c3ccc(O)cc3)c2O)O1 [DORSMANNIN A] | 583 | 1.9 | 34.2 | 61.7 | 86 | 100 | 60 | – | – |
| CC1(C)[C@@H](O[C@H]2O[C@H](C(=O)O)[C@@H](O)[C@H](O)[C@H]2O[C@@H]2O[C@H](C(=O)O)[C@@H](O)[C@H](O)[C@H]2O)CC[C@]2(C)[C@H]3C(=O)C=C4[C@@H]5C[C@@](C)(C(=O)O)CC[C@]5(C)CC[C@@]4(C)[C@]3(C)CC[C@@H]12 [GLYCYRRHIZIN] | 572 | 2.2 | 27.4 | 63.3 | 83.3 | 100 | > 80 | – | – |

Second part, led by results:

| IC50 [7] [molar ratio] | Compound | Ratio [1] | Activity [2] [%] | Activity [3] [%] | Activity [4] [%] | Activity [5] [%] | viability at 1000 molar ratio [6] [%] | inhibition (INH) [8] [%] | inhibition (INH) [9] [%] |
| --- | --- | --- | --- | --- | --- | --- | --- | --- | --- |
| 320 | CC(C)=CCc1c(O)ccc(C(=O)/C=C/c2ccc(O)cc2)c1O [ISOBAVACHALCONE] | 2 | 0 | 26.3 | 63 | 98.4 | 60 | 80 | 20 |
| 486 | COc1c2ccoc2c(OC)c2oc(=O)ccc12 [ISOPIMPINELLIN] | 1.4 | 12.1 | 57.4 | 81.5 | 100 | 60 | – | – |
| 490 | COc1c2occc2cc2ccc(=O)oc12 [METHOXSALEN] | 1.3 | 14.2 | 55.2 | 83.1 | 100 | 60 | – | – |
| 230 | COc1cc(O)c2c(c1CC=C(C)C)O[C@H](c1ccc(O)cc1)CC2=O [MUNDULEAFLAVANONE B] | 2.3 | 0 | 24.9 | 66.7 | 90.3 | 70 | – | – |
| 290 | CC(C)=CCc1c(O)ccc2ccc(=O)oc12 [OSTHENOL] | 2 | 0 | 30.1 | 69.8 | 90.6 | 70 | – | – |
| 215 | CC(C)=CCC/C(C)=C/Cc1c(O)cc(O)c2c1O[C@H](c1ccc(O)cc1)CC2=O [SOPHORAFLAVANONE A] | 2.1 | 0 | 18.5 | 56.4 | 89.3 | 70 | – | – |
| 482 | CC1=C(/C=C/C(C)=C/C=C/C(C)=C/C(=O)O)C(C)(C)CCC1 [TRETINOIN] | – | 15.3 | 49.3 | 76.3 | 100 | 60 | – | – |
| 264 | CC(C)=CCCC(C)(O)CCc1c(O)ccc(C(=O)/C=C/c2ccc(O)cc2)c1O (stereo not given) [XANTHOANGELOL J] | 2.4 | 0 | 12.5 | 66.8 | 90.2 | 70 | – | – |
